Measurements reported in publication PMC3646928 (Peptides, 2013).

Key:
E. coli MG1655 cells = assay: Bacterial TUNEL assay; format: cell-based; conditions: highest concentration tested, 1.5 hours
Method in brief: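 E. coli MG1655 grown as for MIC testing: overnight culture diluted 1:100 in Mueller Hinton broth, grown to OD600 0.08–0.1, then exposed to peptide for 1.5 h. Cells pelleted and resuspended in 1× PBS. TdT labels 3′-OH ends with fluorescein-dUTP; TOTO-3 counterstains DNA. Flow cytometry (488 nm FITC, 633 nm APC; 50,000 events). TUNEL-positive expressed as fraction of TOTO-3-positive cells, normalized to DMSO-treated cells.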

protein-free HJ DNA = assay: Non-competitive HJ band shift; format: binding

Substance | TUNEL-positive cells (E. coli MG1655 cells) [%] | shift of protein-free HJ DNA in EMSA (specific shift) (protein-free HJ DNA)
WRWYCR | 75.6 ± 2.2 | –
WRWYGGYWRW | – | Neither WRWYGGYWRW nor WYCRGGRCYW caused specific shifts at low peptide concentrations
KWWRGGRWWK | – | caused a change in the mobility of protein-free HJ DNA similar to shifts seen with (WRWYCR)2
WYCRGGRCYW | – | Neither WRWYGGYWRW nor WYCRGGRCYW caused specific shifts at low peptide concentrations
